Six molecules from ChEMBL document CHEMBL1914385, “Isolation, structure, and biological activities of Fellutamides C and D from an undescribed Metulocladosporiella (Chaetothyriales) using the genome-wide Candida albicans fitness test” (J Nat Prod, 2011) can be followed below.

A word on the MIC: it is the smallest concentration in the dilution series that meets the test's criterion for growth inhibition. A lower MIC goes with a more susceptible organism. The IC50 is the midpoint of a concentration-inhibition curve. The low end stands for greater potency in that assay, the high end for weaker potency in that assay.

The structures appear in SMILES notation. In brackets after ≈: the same amount, converted by molar mass. Activity calls are given as the source filed them. Non-standard residues stand in square brackets, D forms with d. Residues, ends and D or L forms follow the SMILES beside them. *: point of attachment. Myristoyl = CCCCCCCCCCCCCC(=O)*; Leu(ol) = CC(C)C[C@H](N)CO

Experiment [1] deals with Candida albicans. The experiment in a line: Antifungal activity against Candida albicans at 200 ug/ml after 24 hrs by NCCLS M27-P broth macrodilution method. Type of experiment: functional, organism-based.
Experiment [2] deals with Candida albicans. The experiment in a line: Antifungal activity against wild-type Candida albicans at 0.01 to 10 ug/mL after 24 hrs by NCCLS M27-P broth macrodilution method. Type of experiment: functional, organism-based.
Experiment [3] deals with Candida albicans. The experiment in a line: Antifungal activity against Candida albicans harboring heterozygous deletion of PRE4/orf19.4230 at 0.01 to 10 ug/mL after 24 hrs by NCCLS M27-P broth macrodilution method. Type of experiment: functional, organism-based.
Experiment [4] deals with Candida albicans. Kind of experiment: Antifungal activity against Candida albicans harboring heterozygous deletion of PRE4/orf19.4230 at 10 ug/mL after 24 hrs by NCCLS M27-P broth macrodilution method. Type of experiment: functional, organism-based.
Experiment [5] deals with Candida albicans. Kind of experiment: Antifungal activity against wild-type Candida albicans at 10 ug/mL after 24 hrs by NCCLS M27-P broth macrodilution method. Type of experiment: functional, organism-based.
The next experiment relates to Staphylococcus aureus. Kind of experiment: Antibacterial activity against Staphylococcus aureus MB2865. Type of experiment: functional.
Experiment [6] relates to Candida albicans. The experiment in a line: Antifungal activity against Candida albicans after 24 hrs by NCCLS M27-P broth macrodilution method. The experiment is classed as functional.
Another experiment relates to Aspergillus fumigatus. The experiment in a line: Antifungal activity against Aspergillus fumigatus MF5668 after 24 hrs by NCCLS M27-P broth macrodilution method. The experiment is classed as functional. To be noted: MF5668, 24 h. An outline of the steps: (§1)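 MIC panel run in the fitness-test medium (modified RPMI), following an earlier published MIC method.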
Experiment [7] relates to Candida albicans. Kind of experiment: Ratio of lactacystin IC50 to compound IC50 for Candida albicans 26S proteasome.
The nature of experiment [8]: Inhibition of Candida albicans 26S proteasome. An outline of the steps: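 Chymotrypsin-like proteasome activity measured by luminogenic Proteasome-Glo assay, with modifications. Used whole-cell extracts of exponential-phase C. albicans, about 10⁶ cell equivalents per assay.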
The subject of the next experiment is A549. Kind of experiment: Growth inhibition of human A549 cells at 3.1 to 50000 nM.
Experiment [9] deals with Candida albicans. Kind of experiment: Antifungal activity against Candida albicans harboring heterozygous deletion of orf19.4088/NUP188 after 24 hrs by NCCLS M27-P broth macrodilution method. Type of experiment: functional.
The test system of the next experiment is Nakaseomyces glabratus. The experiment in a line: Antifungal activity against Candida glabrata MY1381 after 24 hrs by NCCLS M27-P broth macrodilution method. To be noted: MY1381, 24 h. Type of experiment: functional. An outline of the steps: as §1
The next experiment concerns Candida parapsilosis. The experiment in a line: Antifungal activity against Candida parapsilosis ATCC 22019 after 24 hrs by NCCLS M27-P broth macrodilution method. The experiment is classed as functional. To be noted: Lodderomyces parapsilosis, ATCC 22019, 24 h. The method, boiled down:
as §1

Experiment [10] has as its system Candida albicans. Kind of experiment: Antifungal activity against Candida albicans 2323 after 24 hrs by NCCLS M27-P broth macrodilution method. Type of experiment: functional. To be noted: Candida albicans, 2323, 24 h. The method, boiled down:
as §1

Experiment [11] deals with Trichophyton mentagrophytes. The experiment in a line: Antifungal activity against Trichophyton mentagrophytes MF7004 after 24 hrs by NCCLS M27-P broth macrodilution method. The experiment is classed as functional. To be noted: MF7004, 24 h. An outline of the steps: as §1
Experiment [12] deals with Candida albicans. The experiment in a line: Antifungal activity against Candida albicans harboring heterozygous deletion of PRE4/orf19.4230 after 24 hrs by NCCLS M27-P broth macrodilution method. Type of experiment: functional.
Experiment [13] has as its system Candida albicans. Kind of experiment: Antifungal activity against Candida albicans harboring heterozygous deletion of orf19.3168/RPN8 after 24 hrs by NCCLS M27-P broth macrodilution method. Type of experiment: functional.
A further experiment has as its system PC-3. The experiment in a line: Growth inhibition of human PC3 cells. Type of experiment: functional, cell-based. An outline of the steps: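 PC-3 cells treated for 48 h across an 8-point dose series (final 50 000, 12 500, 3125, 781.3, 195.3, 48.8, 12.2, 3.1 nM). Viable cell mass was measured by ATP luminescence (Vialight) to give IC50.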
Experiment [14] relates to Candida albicans. Kind of experiment: Antifungal activity against Candida albicans harboring heterozygous deletion of orf19.5378/SCL1 after 24 hrs by NCCLS M27-P broth macrodilution method. The experiment is classed as functional.
Another experiment deals with Candida tropicalis. The experiment in a line: Antifungal activity against Candida tropicalis MY1012 after 24 hrs by NCCLS M27-P broth macrodilution method. Type of experiment: functional. To be noted: MY1012, 24 h. The method, boiled down:
as §1

Experiment [15] has as its system Candida albicans. Kind of experiment: Ratio of gliotoxin IC50 to compound IC50 for Candida albicans 26S proteasome.
For a further experiment, the system named is Pichia kudriavzevii. The experiment in a line: Antifungal activity against Candida krusei ATCC 6258 after 24 hrs by NCCLS M27-P broth macrodilution method. The experiment is classed as functional. To be noted: ATCC 6258, 24 h. An outline of the steps: as §1
For the next experiment, the system named is Clavispora lusitaniae. The experiment in a line: Antifungal activity against Candida lusitaniae MY1396 after 24 hrs by NCCLS M27-P broth macrodilution method. The experiment is classed as functional. To be noted: MY1396, 24 h. An outline of the steps:
as §1

Take `CC(=O)N[C@@H](CSC(=O)[C@]1([C@@H](O)C(C)C)NC(=O)[C@H](C)[C@@H]1O)C(=O)O`: the result in the experiment with Candida albicans [1] was inactive.
In the case of `CCCCCCCCCCCCCC(=O)N[C@@H](CC(N)=O)C(=O)N[C@@H](CCC(N)=O)C(=O)N[C@H](C=O)CC(C)C` (Myristoyl-Asn-Gln-Leu-aldehyde), the result in the experiment with Candida albicans [2] and in the experiment with Candida albicans [3] was Active.
With `CCCCCCCCCCCCCC(=O)N[C@@H](CC(N)=O)C(=O)N[C@@H](CCC(N)=O)C(=O)N[C@H](CO)CC(C)C` (Myristoyl-Asn-Gln-[Leu(ol)]), the outcome with Candida albicans [4] and in the experiment with Candida albicans [5] was inactive.
For the molecule `CCCCCCCCCCC[C@@H](O)CC(=O)N[C@@H](CC(N)=O)C(=O)N[C@H](C(=O)N[C@H](C=O)C(C)C)C(O)CC(N)=O` (stereo partly specified) [FELLUTAMIDE C], the minimal inhibitory concentration (MIC) was greater than 32 µg/mL against Staphylococcus aureus; 1.25 µg/mL (≈ 2.13 µM) against Candida albicans [6]; 16 µg/mL (≈ 27.3 µM) against Aspergillus fumigatus; 2.5 µg/mL (≈ 4.27 µM) against Candida albicans [9]; 4 µg/mL (≈ 6.83 µM) with Nakaseomyces glabratus; 2 µg/mL (≈ 3.41 µM) against Candida parapsilosis. Also, the MIC in the experiment with Candida albicans [10] is 4 µg/mL (≈ 6.83 µM); in experiment [11] it was greater than 32 µg/mL; in the experiment on Candida albicans [12] it was 2.5 µg/mL (≈ 4.27 µM); against Candida albicans [13], 2.5 µg/mL (≈ 4.27 µM); in the experiment with Candida albicans [14], 2.5 µg/mL (≈ 4.27 µM); against Candida tropicalis, 4 µg/mL (≈ 6.83 µM). In addition, the minimal inhibitory concentration (MIC) amounted to 4 µg/mL (≈ 6.83 µM) with Pichia kudriavzevii and 16 µg/mL (≈ 27.3 µM) against Clavispora lusitaniae. The Ratio IC50 in the experiment on Candida albicans [7] and with Candida albicans [15] was 10 each time. Besides, the IC50 was determined as 0.2 µg/mL (≈ 0.341 µM) in [8] and 440 nM in the experiment with PC-3. Besides, in the experiment on A549, the “growth inhibition (GI)” value was “inactive”.
As for `CCCCCCCCCCC[C@@H](O)CC(=O)N[C@@H](CC(N)=O)C(=O)N[C@H](C(=O)N[C@H](C=O)CC(C)C)C(O)CC(N)=O` (stereo partly specified) [FELLUTAMIDE D], the minimal inhibitory concentration (MIC) against Staphylococcus aureus was greater than 32 µg/mL; against Candida albicans [6] it was 1.25 µg/mL (≈ 2.08 µM); in the experiment with Aspergillus fumigatus, 32 µg/mL (≈ 53.4 µM); with Candida albicans [9], 10 µg/mL (≈ 16.7 µM); in the experiment with Nakaseomyces glabratus, 8 µg/mL (≈ 13.3 µM); against Candida parapsilosis it was 8 µg/mL (≈ 13.3 µM). In addition, the minimum inhibitory concentration (MIC) against Candida albicans [10] was 16 µg/mL (≈ 26.7 µM); in experiment [11], greater than 32 µg/mL; in the experiment on Candida albicans [12], 10 µg/mL (≈ 16.7 µM); against Candida albicans [13] it was 10 µg/mL (≈ 16.7 µM); with Candida albicans [14], 10 µg/mL (≈ 16.7 µM); with Candida tropicalis, 8 µg/mL (≈ 13.3 µM). Also, the figures for the MIC with Pichia kudriavzevii and in the experiment with Clavispora lusitaniae were 8 µg/mL (≈ 13.3 µM) and 32 µg/mL (≈ 53.4 µM), respectively. The outcome in the experiment on Candida albicans [2] and in the experiment on Candida albicans [3] was Active. For the same molecule, the Ratio IC50 in the experiment with Candida albicans [7] and in the experiment with Candida albicans [15] was 10 in each case. The IC50 came to 0.2 µg/mL (≈ 0.333 µM) in experiment [8] and 160 nM with PC-3. Moreover, in the experiment with A549, the “growth inhibition (GI)” value is “inactive”.
On to `CN1C(=O)[C@]23CC4=CC=C[C@H](O)[C@H]4N2C(=O)[C@@]1(CO)SS3` [GLIOTOXIN], for which, in the experiment with Candida albicans [6], the MIC is 4 µg/mL (≈ 12.3 µM).
